ChEMBL document CHEMBL3286371, “wALADin benzimidazoles differentially modulate the function of porphobilinogen synthase orthologs” (J Med Chem, 2014)
The source made the active and inactive calls. No cut-off for these calls is given here.

Assays:
[1] = biological target: T1, Delta-aminolevulinic acid dehydratase (Pseudomonas aeruginosa (strain ATCC 15692 / PAO1 / 1C / PRS 101 / LMG12228), UniProt Q59643); assay: Inhibition of Pseudomonas aeruginosa PAO1 recombinant PBGS using 5-ALA as substrate
How it was run: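 Turnover kept at or below 30%. Porphobilinogen measured with Ehrlich's reagent. IC50 by variable-slope fit of activity normalized to DMSO control.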

[2] = biological target: T2, Delta-aminolevulinic acid dehydratase, chloroplastic (Pisum sativum, UniProt P30124); assay: Inhibition of Pisum sativum PBGS using 5-ALA as substrate; set-up: species or system Lathyrus oleraceus
T2 sequence (P30124 whole entry): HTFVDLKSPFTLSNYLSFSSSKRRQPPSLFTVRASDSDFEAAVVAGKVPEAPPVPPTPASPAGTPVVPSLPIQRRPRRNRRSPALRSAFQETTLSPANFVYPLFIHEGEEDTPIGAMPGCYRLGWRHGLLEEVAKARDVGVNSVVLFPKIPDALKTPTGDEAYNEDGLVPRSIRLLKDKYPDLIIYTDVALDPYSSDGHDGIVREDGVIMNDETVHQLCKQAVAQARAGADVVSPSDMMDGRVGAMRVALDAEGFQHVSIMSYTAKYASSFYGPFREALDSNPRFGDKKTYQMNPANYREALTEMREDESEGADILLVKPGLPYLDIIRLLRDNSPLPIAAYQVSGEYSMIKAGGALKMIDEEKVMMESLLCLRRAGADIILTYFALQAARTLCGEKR
How it was run: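 Pea (P. sativum) PBGS at 300 nM subunit in 100 mM BTP-HCl pH 8.5 with 1 mM MgCl2, 5 mM DTT and 0.2 mM 5-ALA, 15 min at 36 °C. Porphobilinogen detected with Ehrlich's reagent. Activity normalized to 6.7% DMSO control as 100%. IC50 from variable-slope normalized-response fit.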

[3] = biological target: T3, Delta-aminolevulinic acid dehydratase (Wolbachia sp. subsp. Brugia malayi (strain TRS), UniProt Q5GSR3); assay: Inhibition of C-terminal His-tagged Wolbachia PBGS using 5-ALA as substrate
T3 sequence (Q5GSR3 whole entry): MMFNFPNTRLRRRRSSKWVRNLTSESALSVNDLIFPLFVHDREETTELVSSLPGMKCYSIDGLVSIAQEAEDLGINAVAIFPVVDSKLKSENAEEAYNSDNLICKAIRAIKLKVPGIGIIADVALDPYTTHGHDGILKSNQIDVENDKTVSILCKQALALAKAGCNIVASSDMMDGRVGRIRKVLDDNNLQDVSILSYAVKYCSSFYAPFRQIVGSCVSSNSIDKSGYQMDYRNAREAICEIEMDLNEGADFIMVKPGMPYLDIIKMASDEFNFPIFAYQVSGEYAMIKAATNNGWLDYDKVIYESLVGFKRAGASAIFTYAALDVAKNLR

[4] = biological target: T4, Delta-aminolevulinic acid dehydratase (Escherichia coli (strain K12)) (UniProt P0ACB2); assay: Stimulation of Escherichia coli recombinant PBGS using 5-ALA as substrate at […]
T4 sequence (whole entry): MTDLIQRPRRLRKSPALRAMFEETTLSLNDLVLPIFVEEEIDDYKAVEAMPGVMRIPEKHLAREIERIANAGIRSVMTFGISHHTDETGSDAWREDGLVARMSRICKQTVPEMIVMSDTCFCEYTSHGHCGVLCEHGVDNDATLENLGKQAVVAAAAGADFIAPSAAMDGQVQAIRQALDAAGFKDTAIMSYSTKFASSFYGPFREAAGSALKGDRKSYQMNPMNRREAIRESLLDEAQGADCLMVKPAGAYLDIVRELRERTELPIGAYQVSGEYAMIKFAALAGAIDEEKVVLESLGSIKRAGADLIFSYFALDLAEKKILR

[5] = biological target: T4, Delta-aminolevulinic acid dehydratase (Escherichia coli (strain K12)); assay: Inhibition of Escherichia coli recombinant PBGS using 5-ALA as substrate at […]
[6] = biological target: Delta-aminolevulinic acid dehydratase (Yersinia enterocolitica W22703) (UniProt F4MUJ9); assay: Stimulation of Yersinia enterocolitica recombinant PBGS expressed in Escherichia coli using 5-ALA as substrate at […]
[7] = biological target: Delta-aminolevulinic acid dehydratase (Yersinia enterocolitica W22703) (UniProt F4MUJ9); assay: Inhibition of Yersinia enterocolitica recombinant PBGS expressed in Escherichia coli using 5-ALA as substrate at […]
[8] = biological target: Delta-aminolevulinic acid dehydratase (Pseudomonas aeruginosa (strain ATCC 15692 / PAO1 / 1C / PRS 101 / LMG12228)) (UniProt Q59643); assay: Stimulation of Pseudomonas aeruginosa PAO1 recombinant PBGS using 5-ALA as substrate at […]
[9] = biological target: Delta-aminolevulinic acid dehydratase (Pseudomonas aeruginosa (strain ATCC 15692 / PAO1 / 1C / PRS 101 / LMG12228)) (UniProt Q59643); assay: Inhibition of Pseudomonas aeruginosa PAO1 recombinant PBGS using 5-ALA as substrate at […]
[10] = tested on: Toxoplasma gondii; assay: Stimulation of Toxoplasma gondii recombinant PBGS using 5-ALA as substrate at […]
[11] = tested on: Toxoplasma gondii; assay: Inhibition of Toxoplasma gondii recombinant PBGS using 5-ALA as substrate at […]
[12] = biological target: T5, Delta-aminolevulinic acid dehydratase (Drosophila melanogaster, UniProt Q9VTV9); assay: Inhibition of Drosophila melanogaster recombinant PBGS using 5-ALA as substrate
T5 sequence (Q9VTV9 whole entry): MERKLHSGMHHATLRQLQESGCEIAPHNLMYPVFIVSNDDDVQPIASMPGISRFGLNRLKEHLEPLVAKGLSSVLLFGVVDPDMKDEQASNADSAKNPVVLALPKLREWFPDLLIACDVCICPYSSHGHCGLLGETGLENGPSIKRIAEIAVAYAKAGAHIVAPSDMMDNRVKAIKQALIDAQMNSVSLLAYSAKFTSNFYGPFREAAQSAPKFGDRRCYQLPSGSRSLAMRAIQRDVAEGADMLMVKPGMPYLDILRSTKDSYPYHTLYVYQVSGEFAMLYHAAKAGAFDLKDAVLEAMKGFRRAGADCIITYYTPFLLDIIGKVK

[13] = biological target: T6, Delta-aminolevulinic acid dehydratase (Homo sapiens, UniProt P13716); assay: Inhibition of human PBGS using 5-ALA as substrate
T6 sequence (P13716 whole entry): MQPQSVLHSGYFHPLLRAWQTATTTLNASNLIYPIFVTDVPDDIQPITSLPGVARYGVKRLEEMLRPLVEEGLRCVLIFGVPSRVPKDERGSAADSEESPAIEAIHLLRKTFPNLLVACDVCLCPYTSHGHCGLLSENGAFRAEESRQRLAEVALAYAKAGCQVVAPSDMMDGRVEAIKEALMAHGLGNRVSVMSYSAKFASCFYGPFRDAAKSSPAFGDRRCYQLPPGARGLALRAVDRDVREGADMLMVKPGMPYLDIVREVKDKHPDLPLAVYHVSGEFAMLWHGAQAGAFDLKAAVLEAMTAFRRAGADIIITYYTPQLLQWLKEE

[14] = biological target: T7, Delta-aminolevulinic acid dehydratase (Escherichia coli (strain K12), UniProt P0ACB2); assay: Stimulation of Escherichia coli recombinant PBGS using 5-ALA as substrate
T7 sequence (P0ACB2 whole entry): T4 sequence (whole entry)
How it was run: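 E. coli PBGS at 200 nM subunit in 100 mM BTP-HCl pH 8.1 with 1 mM MgCl2, 10 μM ZnCl2, 5 mM DTT and 0.2 mM 5-ALA, 10 min at 36 °C. Porphobilinogen detected with Ehrlich's reagent. Activity normalized to control with 6.7% DMSO set at 100%. EC50 by log(agonist) vs response variable-slope fit.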

[15] = biological target: Delta-aminolevulinic acid dehydratase (Yersinia enterocolitica W22703) (UniProt F4MUJ9); assay: Stimulation of Yersinia enterocolitica recombinant PBGS expressed in Escherichia coli using 5-ALA as substrate relative to control
How it was run: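 Y. enterocolitica PBGS, expressed in E. coli from pET3, at 150 nM subunit in 100 mM BTP-HCl pH 8.0 with 1 mM MgCl2, 5 mM DTT, 100 mM KCl and 0.2 mM 5-ALA, 10 min at 36 °C. Porphobilinogen read with Ehrlich's reagent. Activity normalized to 6.7% DMSO control as 100%. EC50 from variable-slope agonist fit.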

[16] = biological target: T1, Delta-aminolevulinic acid dehydratase; assay: Stimulation of Pseudomonas aeruginosa PAO1 recombinant PBGS using 5-ALA as substrate
How it was run: (§1)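 His-tagged PaPBGS at 150 nM subunit in 100 mM Tris-HCl pH 8.0 with 1 mM MgCl2, 100 mM KCl and 0.2 mM 5-ALA, 10 min at 36 °C, with turnover at most 30%. Porphobilinogen read with Ehrlich's reagent. Activity normalized to 6.7% DMSO control as 100%. EC50 from variable-slope agonist fit.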

[17] = biological target: Delta-aminolevulinic acid dehydratase (Pseudomonas aeruginosa (strain ATCC 15692 / PAO1 / 1C / PRS 101 / LMG12228)) (UniProt Q59643); assay: Stimulation of Pseudomonas aeruginosa PAO1 recombinant PBGS using 5-ALA as substrate relative to control; how it was run: as §1
[18] = Stimulation of Toxoplasma gondii recombinant PBGS using 5-ALA as substrate
How it was run: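 T. gondii PBGS, expressed from pET-21b in BL21 E. coli and purified, at 250 nM subunit in 100 mM Tris-HCl pH 8.0 with 1 mM MgCl2, 5 mM DTT and 0.2 mM 5-ALA, 20 min at 36 °C. Porphobilinogen detected with Ehrlich's reagent. Activity normalized to 6.7% DMSO control. EC50 by variable-slope agonist fit.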

[19] = tested on: Toxoplasma gondii; assay: Stimulation of Toxoplasma gondii recombinant PBGS using 5-ALA as substrate relative to control
How it was run: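 Recombinant T. gondii PBGS (hemB in pET-21b, expressed in BL21 E. coli) at 250 nM subunit in 100 mM Tris-HCl pH 8.0, 1 mM MgCl2, 5 mM DTT, with 200 μM 5-ALA, 20 min at 36 °C. Porphobilinogen was read with Ehrlich's reagent, and turnover was kept at or below 30%.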

Chain of Delta-aminolevulinic acid dehydratase (Yersinia enterocolitica W22703) (F4MUJ9 as listed by the source): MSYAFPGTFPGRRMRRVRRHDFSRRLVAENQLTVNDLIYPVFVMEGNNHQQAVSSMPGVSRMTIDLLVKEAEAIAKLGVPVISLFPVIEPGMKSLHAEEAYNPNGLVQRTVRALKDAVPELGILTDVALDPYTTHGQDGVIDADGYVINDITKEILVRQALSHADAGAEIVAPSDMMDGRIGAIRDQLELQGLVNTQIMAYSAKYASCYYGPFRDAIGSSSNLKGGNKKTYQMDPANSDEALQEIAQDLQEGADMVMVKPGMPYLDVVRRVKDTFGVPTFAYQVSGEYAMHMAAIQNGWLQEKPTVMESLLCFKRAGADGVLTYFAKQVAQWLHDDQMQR
Chain of Delta-aminolevulinic acid dehydratase (Pseudomonas aeruginosa (strain ATCC 15692 / PAO1 / 1C / PRS 101 / LMG12228)) (Q59643 whole entry): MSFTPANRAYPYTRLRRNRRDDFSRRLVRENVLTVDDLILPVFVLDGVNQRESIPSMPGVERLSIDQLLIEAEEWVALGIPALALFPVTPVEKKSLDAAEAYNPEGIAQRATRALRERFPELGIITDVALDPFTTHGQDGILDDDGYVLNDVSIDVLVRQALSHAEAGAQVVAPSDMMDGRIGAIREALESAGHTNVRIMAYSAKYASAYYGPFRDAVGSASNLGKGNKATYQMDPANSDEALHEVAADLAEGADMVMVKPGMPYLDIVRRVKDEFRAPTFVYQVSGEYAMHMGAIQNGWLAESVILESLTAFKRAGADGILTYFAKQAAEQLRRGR
T1 sequence (Q59643 whole entry): as above

O=C(O)c1ccc2c(c1)ncn2Cc1cccc(C(F)(F)F)c1
IC50 [1]: 94 µM
IC50 [2]: 18.5 µM
IC50 [3]: 13 µM
Smax [4]: 100%
inhibition [5]: inactive
Smax [6]: 100%
inhibition [7]: inactive
Smax [8]: 100%
inhibition [9]: inactive
Smax [10]: 100%
inhibition [11]: inactive
IC50 [12]: 340 µM
IC50 [13]: 197 µM

Cn1cnc2cc(C(=O)O)ccc21
IC50 [2]: 257 µM
Smax [4]: 100%
inhibition [5]: inactive
Smax [6]: 100%
inhibition [7]: inactive
Smax [8]: 100%
inhibition [9]: inactive
Smax [10]: 100%
inhibition [11]: inactive
IC50 [12]: > 1000 µM

O=C(O)c1ccc2c(c1)nc(CCNC(=O)c1cccs1)n2Cc1ccc(C(F)(F)F)cc1
IC50 [2]: 44.3 µM
IC50 [3]: 38.6 µM
EC50 [14]: 39 µM
Smax [15]: 142%
EC50 [16]: 68 µM
Smax [17]: 140%
EC50 [18]: 37 µM
Smax [19]: 118%
IC50 [12]: 1010 µM
IC50 [13]: 637 µM

COc1cccc(Cn2cnc3cc(C(=O)O)ccc32)c1
IC50 [2]: 155 µM
IC50 [3]: 205 µM
Smax [4]: 100%
inhibition [5]: inactive
Smax [6]: 100%
inhibition [7]: inactive
Smax [8]: 100%
inhibition [9]: inactive
Smax [10]: 100%
inhibition [11]: inactive
IC50 [12]: 370 µM
IC50 [13]: 156 µM

O=C(O)c1ccc2[nH]c(CCNC(=O)c3cccs3)nc2c1
IC50 [2]: 114 µM
IC50 [3]: 500 µM
Smax [4]: 100%
inhibition [5]: inactive
Smax [6]: 100%
inhibition [7]: inactive
Smax [8]: 100%
inhibition [9]: inactive
Smax [10]: 100%
inhibition [11]: inactive
IC50 [12]: 448 µM

O=C(O)c1ccc2[nH]cnc2c1
IC50 [2]: > 500 µM
IC50 [3]: 500 µM
Smax [4]: 100%
inhibition [5]: inactive
Smax [6]: 100%
inhibition [7]: inactive
Smax [8]: 100%
inhibition [9]: inactive
Smax [10]: 100%
inhibition [11]: inactive
IC50 [12]: > 1000 µM
IC50 [13]: 511 µM

O=C(O)c1ccc2c(c1)ncn2Cc1ccc(C(F)(F)F)cc1
IC50 [2]: 43.1 µM
IC50 [3]: 87.7 µM
Smax [4]: 100%
inhibition [5]: inactive
Smax [6]: 100%
inhibition [7]: inactive
Smax [8]: 100%
inhibition [9]: inactive
Smax [10]: 100%
inhibition [11]: inactive
IC50 [12]: 620 µM
IC50 [13]: 173 µM

Cc1cccc(Cn2cnc3cc(C(=O)O)ccc32)c1
IC50 [2]: 95.9 µM
IC50 [3]: 134 µM
Smax [4]: 100%
inhibition [5]: inactive
Smax [6]: 100%
inhibition [7]: inactive
Smax [8]: 100%
inhibition [9]: inactive
Smax [10]: 100%
inhibition [11]: inactive
IC50 [12]: 371 µM
IC50 [13]: 222 µM

O=C(O)c1ccc2c(c1)ncn2Cc1ccccc1C(F)(F)F
IC50 [2]: 64.3 µM
IC50 [3]: 293 µM
Smax [4]: 100%
inhibition [5]: inactive
Smax [6]: 100%
inhibition [7]: inactive
Smax [8]: 100%
inhibition [9]: inactive
Smax [10]: 100%
inhibition [11]: inactive
IC50 [12]: > 1000 µM
IC50 [13]: 145 µM

O=C(O)c1ccc2c(c1)ncn2Cc1ccccc1
IC50 [2]: 182 µM
IC50 [3]: 197 µM
Smax [4]: 100%
inhibition [5]: inactive
Smax [6]: 100%
inhibition [7]: inactive
Smax [8]: 100%
inhibition [9]: inactive
Smax [10]: 100%
inhibition [11]: inactive
IC50 [12]: 1030 µM
IC50 [13]: 213 µM

O=C(O)c1ccc2nc(CCNC(=O)c3cccs3)n(Cc3cccc(C(F)(F)F)c3)c2c1
IC50 [2]: 89 µM
IC50 [3]: 317 µM
Smax [4]: 100%
inhibition [5]: inactive
Smax [6]: 131%
Smax [8]: 100%
inhibition [9]: inactive
IC50 [12]: 257 µM

O=C(NCCc1nc2cccc(C(=O)O)c2n1Cc1cccc(C(F)(F)F)c1)c1cccs1
IC50 [2]: > 500 µM
IC50 [3]: 164 µM
Smax [4]: 100%
inhibition [5]: inactive
Smax [6]: 118%
Smax [8]: 100%
inhibition [9]: inactive
Smax [10]: 113%
IC50 [12]: > 1000 µM
